From ChEMBL document CHEMBL4406900, “Synthesis and antidepressant-like activity of novel alkoxy-piperidine derivatives targeting SSRI/5-HT1A/5-HT7” (Bioorg Med Chem Lett, 2019)

Molecular target: Sodium-dependent serotonin transporter (Rattus norvegicus) (UniProt P31652)
Assay: Inhibition of rat synaptosomes 5HT transporter assessed as reduction in [3H]serotonin reuptake at 1 uM incubated for 15 mins by scintillation counting method relative to control
Format: subcellular
Conditions: not given
Procedure, shortened: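 Rat brain synaptosomes; inhibition of [3H]-5-HT incorporation through the serotonin uptake transporter at a single concentration, expressed as inhibition ratio (%).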

Chain of Sodium-dependent serotonin transporter (Rattus norvegicus) (P31652 whole entry): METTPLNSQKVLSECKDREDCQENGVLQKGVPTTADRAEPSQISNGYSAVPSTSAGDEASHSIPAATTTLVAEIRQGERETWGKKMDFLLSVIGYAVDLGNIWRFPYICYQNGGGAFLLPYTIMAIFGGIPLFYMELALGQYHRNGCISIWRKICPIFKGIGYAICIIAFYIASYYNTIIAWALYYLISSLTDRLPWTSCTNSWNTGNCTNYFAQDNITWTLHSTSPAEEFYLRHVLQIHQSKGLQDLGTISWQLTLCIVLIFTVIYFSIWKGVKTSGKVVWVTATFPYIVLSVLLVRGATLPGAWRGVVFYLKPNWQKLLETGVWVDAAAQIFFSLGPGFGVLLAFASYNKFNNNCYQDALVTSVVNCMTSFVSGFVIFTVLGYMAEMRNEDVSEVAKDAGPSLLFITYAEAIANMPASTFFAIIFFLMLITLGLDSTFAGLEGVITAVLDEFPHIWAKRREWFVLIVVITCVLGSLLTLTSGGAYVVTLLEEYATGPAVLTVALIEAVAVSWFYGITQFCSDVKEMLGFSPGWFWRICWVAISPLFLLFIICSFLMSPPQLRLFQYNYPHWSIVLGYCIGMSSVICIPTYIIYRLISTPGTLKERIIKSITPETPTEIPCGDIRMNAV

First: Fc1ccc(OCCN2CCC(c3c[nH]c4ccc(F)cc34)CC2)c(-c2ccccc2F)c1
Second: Fc1ccc(-c2cc(F)ccc2OCCN2CCC(c3c[nH]c4ccc(F)cc34)CC2)cc1
The inhibition of the first is higher: 97.1% for the first, 90.6% for the second.

First: Fc1ccc(OCCCN2CCC(c3c[nH]c4ccc(F)cc34)CC2)c(-c2ccccc2)c1
Second: Fc1ccc(OCCN2CCC(Cc3c[nH]c4ccc(F)cc34)CC2)c(-c2ccccc2)c1
The inhibition of the first is lower: 87% for the first, 101% for the second.

Going from `N#Cc1ccc(-c2cc(F)ccc2OCCN2CCC(c3c[nH]c4ccc(F)cc34)CC2)cc1` to `Cc1ccc(-c2cc(F)ccc2OCCN2CCC(c3c[nH]c4ccc(F)cc34)CC2)cc1`, the inhibition falls from 63% to 38.9%.

In the case of `COc1ccc(-c2cc(F)ccc2OCCN2CCC(c3c[nH]c4ccc(F)cc34)CC2)cc1`, the inhibition is reported as 12.3%.

Molecular target: T1, 5-hydroxytryptamine receptor 1A (Homo sapiens) (UniProt P08908)
T1 sequence (whole entry): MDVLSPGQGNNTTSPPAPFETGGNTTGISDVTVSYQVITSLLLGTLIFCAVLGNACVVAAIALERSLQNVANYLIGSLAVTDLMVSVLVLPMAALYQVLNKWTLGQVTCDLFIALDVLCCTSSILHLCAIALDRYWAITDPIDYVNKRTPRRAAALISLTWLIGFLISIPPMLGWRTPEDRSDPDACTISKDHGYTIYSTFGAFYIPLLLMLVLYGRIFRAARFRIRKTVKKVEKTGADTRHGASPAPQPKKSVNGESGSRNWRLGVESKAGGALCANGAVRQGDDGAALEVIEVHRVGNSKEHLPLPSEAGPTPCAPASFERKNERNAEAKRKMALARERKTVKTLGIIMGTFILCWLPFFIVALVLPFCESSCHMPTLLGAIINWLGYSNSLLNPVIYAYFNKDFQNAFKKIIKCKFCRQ
Assay: Displacement of [3H]-8-OH-DPAT from 5HT1A receptor (unknown origin) expressed in HEK293 cells membranes at 1 uM incubated for 60 mins by scintillation counting method relative to control
Format: cell membranes
Conditions: not given

First: Fc1ccc(OCCN2CCC(c3c[nH]c4ccc(F)cc34)CC2)c(-c2ccccc2F)c1
Second: Fc1ccc(-c2cc(F)ccc2OCCN2CCC(c3c[nH]c4ccc(F)cc34)CC2)cc1
The inhibition of the first is higher: 97.8% for the first, 97.4% for the second.

Compared with `Fc1ccc(OCCCN2CCC(c3c[nH]c4ccc(F)cc34)CC2)c(-c2ccccc2)c1`, `Fc1ccc(OCCN2CCC(Cc3c[nH]c4ccc(F)cc34)CC2)c(-c2ccccc2)c1` is lower in inhibition: 97.7% for the first, 72.3% for the second.

Compared with `N#Cc1ccc(-c2cc(F)ccc2OCCN2CCC(c3c[nH]c4ccc(F)cc34)CC2)cc1`, `Cc1ccc(-c2cc(F)ccc2OCCN2CCC(c3c[nH]c4ccc(F)cc34)CC2)cc1` is lower in inhibition: 97.5% for the first, 94.5% for the second.

`COc1ccc(-c2cc(F)ccc2OCCN2CCC(c3c[nH]c4ccc(F)cc34)CC2)cc1` gave an inhibition of 98.7%.

Molecular target: 5-hydroxytryptamine receptor 7 (Homo sapiens, UniProt P34969)
Sequence (P34969 whole entry): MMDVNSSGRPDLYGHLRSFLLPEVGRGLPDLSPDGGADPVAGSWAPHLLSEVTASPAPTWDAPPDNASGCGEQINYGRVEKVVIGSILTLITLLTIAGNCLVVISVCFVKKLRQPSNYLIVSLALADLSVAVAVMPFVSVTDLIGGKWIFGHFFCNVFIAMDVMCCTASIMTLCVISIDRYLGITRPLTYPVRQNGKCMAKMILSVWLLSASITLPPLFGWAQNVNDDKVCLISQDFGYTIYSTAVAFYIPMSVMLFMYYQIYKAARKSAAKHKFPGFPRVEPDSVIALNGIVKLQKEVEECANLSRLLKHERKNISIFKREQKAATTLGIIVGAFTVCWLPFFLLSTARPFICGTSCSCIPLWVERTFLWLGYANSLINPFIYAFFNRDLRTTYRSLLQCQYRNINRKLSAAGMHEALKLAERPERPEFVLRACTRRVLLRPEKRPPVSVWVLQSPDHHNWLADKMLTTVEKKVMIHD
Assay: Displacement of [3H]-LSD from 5HT7 receptor (unknown origin) expressed in CHO cell membranes at 1 uM incubated for 120 mins by scintillation counting method relative to control
Conditions: not given
Procedure, shortened: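 Single-concentration radioligand displacement on receptor-expressing cell membrane homogenates: [3H]-8-OH-DPAT with HEK-293 membranes for 5-HT1A, [3H]-LSD with CHO membranes for 5-HT7. Values are given as inhibition ratio (%).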

Compared with `Fc1ccc(OCCN2CCC(c3c[nH]c4ccc(F)cc34)CC2)c(-c2ccccc2F)c1`, `Fc1ccc(-c2cc(F)ccc2OCCN2CCC(c3c[nH]c4ccc(F)cc34)CC2)cc1` is lower in inhibition: 88.7% for the first, 86.5% for the second.

Compared with `Fc1ccc(OCCCN2CCC(c3c[nH]c4ccc(F)cc34)CC2)c(-c2ccccc2)c1`, `Fc1ccc(OCCN2CCC(Cc3c[nH]c4ccc(F)cc34)CC2)c(-c2ccccc2)c1` is higher in inhibition: 76.1% for the first, 97.2% for the second.

First: N#Cc1ccc(-c2cc(F)ccc2OCCN2CCC(c3c[nH]c4ccc(F)cc34)CC2)cc1
Second: Cc1ccc(-c2cc(F)ccc2OCCN2CCC(c3c[nH]c4ccc(F)cc34)CC2)cc1
The inhibition of the first is higher: 95.8% for the first, 86.2% for the second.

`COc1ccc(-c2cc(F)ccc2OCCN2CCC(c3c[nH]c4ccc(F)cc34)CC2)cc1` showed an inhibition of 95.9%.

System: not listed separately
Assay: Clearance in human liver microsomes at 1 uM in presence of NADPH generating system measured for 10 to 90 mins by LC-MS/MS analysis
Format: ADME, Microsome
Conditions: read-out: CLH
Procedure, shortened: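 Metabolic stability in rat or human liver microsomes, reported as t1/2 (min) and intrinsic clearance CL (µL/min/mg).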

For `COc1ccc2c(c1)[C@]13CCCC[C@@H]1[C@H](C2)N(C)CC3` [DEXTROMETHORPHAN], the microsomal CLint at 1 µM was 31 µL/min/mg.
